Test results reported in ChEMBL document CHEMBL1926515, “Synthesis and QSAR study of novel cytotoxic spiro[3H-indole-3,2'(1'H)-pyrrolo[3,4-c]pyrrole]-2,3',5'(1H,2'aH,4'H)-triones” (Eur J Med Chem, 2012).

Assays:
Assay type in all cases: functional, cell-based
HCT-116 = assay: Cytotoxicity against human HCT116 cells after 48 hrs by sulforhodamine B assay; settings: HCT-116, 48 h
In short: (§1)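 Cells were seeded at 5×10^4–10^5 per well and allowed to attach for 24 h. Cells were then fixed and SRB-stained, washed with acetic acid, and the dye was recovered in Tris-EDTA for A564. Surviving fraction = OD treated/OD control. IC50 was taken as 50% growth inhibition relative to control, from mean values. Doxorubicin served as reference.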

HepG2 = assay: Cytotoxicity against human HepG2 cells after 48 hrs by sulforhodamine B assay; settings: HepG2, 48 h; in short: as §1
MCF7 = assay: Cytotoxicity against human MCF7 cells after 48 hrs by sulforhodamine B assay; settings: MCF7, 48 h; in short: as §1

| Structure (SMILES) | IC50 (HCT-116) | IC50 (HepG2) | IC50 (MCF7) |
| --- | --- | --- | --- |
| COc1cccc2c1C(=O)c1c(O)c3c(c(O)c1C2=O)C[C@@](O)(C(=O)CO)C[C@@H]3O[C@H]1C[C@H](N)[C@H](O)[C@H](C)O1 [DOXORUBICIN] | 6.86 µM | 7.36 µM |  |
| CN1CC2C(=O)N(c3ccccc3)C(=O)C2C12C(=O)Nc1ccccc12 (configuration not stated) | 63.7 µM | 32.9 µM | 35.6 µM |
| CN1CC2C(=O)N(c3ccc(F)cc3)C(=O)C2C12C(=O)Nc1ccc(Cl)cc12 (configuration not stated) | 73.3 µM | 41.1 µM | 89.9 µM |
| CN1CC2C(=O)N(c3ccccc3)C(=O)C2C12C(=O)Nc1ccc(Cl)cc12 (configuration not stated) | 33 µM | 33 µM | 38.7 µM |
| COc1ccc(N2C(=O)C3CN(C)C4(C(=O)Nc5ccccc54)C3C2=O)cc1 (configuration not stated) | 53.6 µM | 72.5 µM | 48 µM |
| COc1ccc(N2C(=O)C3CN(C)C4(C(=O)Nc5ccc(OC)cc54)C3C2=O)cc1 (configuration not stated) | 40.9 µM | 49.7 µM | 42.7 µM |
| COc1ccc(N2C(=O)C3CN(C)C4(C(=O)Nc5ccc(Cl)cc54)C3C2=O)cc1 (configuration not stated) | 41 µM | 28.9 µM | 38.1 µM |
| COc1ccc2c(c1)C1(C(=O)N2)C2C(=O)N(c3ccc(F)cc3)C(=O)C2CN1C (configuration not stated) | 31.3 µM | 27.7 µM | 44 µM |
| COc1ccc2c(c1)C1(C(=O)N2)C2C(=O)N(c3ccc(C)cc3)C(=O)C2CN1C (configuration not stated) | 46.2 µM | 12.2 µM | 46.8 µM |
| COc1ccc2c(c1)C1(C(=O)N2)C2C(=O)N(c3ccc(Cl)cc3)C(=O)C2CN1C (configuration not stated) | 47.4 µM | 43.4 µM | 38.7 µM |
| CN1CC2C(=O)N(c3ccc(Cl)cc3)C(=O)C2C12C(=O)Nc1ccccc12 (configuration not stated) | 36.8 µM | 32.4 µM | 43 µM |
| Cc1ccc(N2C(=O)C3CN(C)C4(C(=O)Nc5ccccc54)C3C2=O)cc1 (configuration not stated) | 46.1 µM | 77.1 µM | 37.6 µM |
| COc1ccc2c(c1)C1(C(=O)N2)C2C(=O)N(c3ccccc3)C(=O)C2CN1C (configuration not stated) | 34.1 µM | 44.2 µM | 44.8 µM |
| Cc1ccc(N2C(=O)C3CN(C)C4(C(=O)Nc5ccc(Cl)cc54)C3C2=O)cc1 (configuration not stated) | > 126 µM | 63.2 µM | 49.9 µM |
| CN1CC2C(=O)N(c3ccc(Cl)cc3)C(=O)C2C12C(=O)Nc1ccc(Cl)cc12 (configuration not stated) | 35.5 µM | 29.2 µM | 40.6 µM |
| CN1CC2C(=O)N(c3ccc(F)cc3)C(=O)C2C12C(=O)Nc1ccccc12 (configuration not stated) | 42.4 µM | 87.3 µM | 33.9 µM |
